# From PubChem
# APJ antag: APJ receptor antagonism | CHO-K1 APJ beta-arrestin complementation, luminescence | AID 2521 | inhibition, % at 20 µM | P35414 | 330,000 tested, 0.32% active;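 active means inhibition above about 40% at 20 µM, limit read from the data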;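 further: cells challenged with 10 nM apelin-13 agonist together with compound; plate controls were apelin-13 plus DMSO wells for no effect and DMSO wells lacking apelin-13 for full effect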
# Target sequence (P35414 whole entry, looked up): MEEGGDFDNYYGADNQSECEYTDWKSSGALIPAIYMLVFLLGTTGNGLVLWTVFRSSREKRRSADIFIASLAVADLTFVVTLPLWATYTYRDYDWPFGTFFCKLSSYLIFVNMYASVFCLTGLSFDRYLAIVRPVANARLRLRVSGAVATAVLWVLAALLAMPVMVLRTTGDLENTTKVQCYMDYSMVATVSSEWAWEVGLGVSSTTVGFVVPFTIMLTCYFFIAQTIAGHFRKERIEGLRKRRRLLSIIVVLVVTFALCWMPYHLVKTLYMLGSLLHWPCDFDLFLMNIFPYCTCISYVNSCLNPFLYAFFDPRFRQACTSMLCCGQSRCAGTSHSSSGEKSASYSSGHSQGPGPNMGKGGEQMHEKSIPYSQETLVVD
# APJ ag: agonists of human APJ apelin receptor | CHO-K1 APJ PathHunter beta-arrestin, luminescence; 0% DMSO wells, 100% apelin | activation, % at 20 µM | 330,000 tested, 0.11% active | AID 2520;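 active means activation more than six SD over the plate average, tested at 20 µM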;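 further: 0% = DMSO alone and 100% = apelin-13 at 10 nM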
#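 Assay system – PathHunter CHO-K1 APJ (AGTRL-1) beta-arrestin reporter cells · Compound – one dose, 20 µM compound, 1% DMSO · Timing – compound 90 min 25 °C, reagent 1 h · Measured by – luminescence from split beta-galactosidase complementation, Galacton Star/Emerald II substrate · Measure – beta-arrestin recruitment to APJ as agonist activity, luminescent signal · Benchmarks – DMSO vs Apelin-13 10 nM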
# CXCR6 inh: inhibitors of human CXCR6 receptor; CHO-K1 PathHunter CXCR6 beta-arrestin, luminescence; inhibition, % at 20 µM; O00574; 360,000 tested, 0.36% active; in the data active means inhibition above about 34%, passing the limit was not always enough;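 further: antagonist mode with CXCL16 agonist at 10 nM final; 0% = 10 nM CXCL16 with DMSO and 100% = unstimulated wells without agonist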
# Target sequence (O00574 whole entry, looked up): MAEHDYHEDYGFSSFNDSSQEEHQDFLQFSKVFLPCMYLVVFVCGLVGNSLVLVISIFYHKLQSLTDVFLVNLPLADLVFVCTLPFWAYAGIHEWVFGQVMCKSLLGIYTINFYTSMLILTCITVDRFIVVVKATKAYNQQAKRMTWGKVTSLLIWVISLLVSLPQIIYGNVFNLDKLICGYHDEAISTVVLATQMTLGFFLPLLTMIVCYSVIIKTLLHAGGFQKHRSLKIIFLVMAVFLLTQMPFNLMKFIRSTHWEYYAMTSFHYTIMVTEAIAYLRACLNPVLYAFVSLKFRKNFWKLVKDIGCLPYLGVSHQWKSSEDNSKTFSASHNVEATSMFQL
# PKA-R1A act: PKA-R1A complex activation; P00514+P68181; PKA-R1A dissociation, Cy5-IP20 fluorescence polarization; scaled: DMSO 0%, 113 µM cGMP 100%; activation, % at 11.4 µM; 340,000 tested, 0.083% active; AID 504707;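 active means percent activation above the mean of all tested compounds plus 3 SD, cut at about 19% in these data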;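 further: higher means more PKAc released from R1A so a rise in polarization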
# PKA-R2B act: activates the human PKA-R2B holoenzyme complex | activation, % at 11.4 µM | 340,000 tested, 0.079% active | P22694+P31323 | PKA-R2B holoenzyme dissociation, Cy5-IP20 fluorescence polarization; R2B truncated from residue 108, S112A mutant; 0% DMSO only, 100% 113 µM cGMP;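 active means activation above a cutoff set at the mean over all compounds plus 3 SD, cut at about 18% in these data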;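 further: higher means more holoenzyme dissociation and a rise in polarization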
# CCR6 antagonist: antagonists of human CCR6 receptor. CHO-K1 CCR6 PathHunter beta-arrestin, luminescence, CCL20-stimulated. 340,000 tested, 0.49% active. inhibition, % at 20 µM;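 active means compounds whose inhibition of the agonist-driven luminescence signal at 20 µM reaches about 50%, limit read from the data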;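 further: cells stimulated with CCL20 at 14 nM final; plate controls were DMSO with CCL20 for no effect and DMSO without agonist for full effect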
# R1A FP artifact: FP assay interference, PKA-R1A counter-screen; shares compounds with PKA-R1A act; Cy5-IP20 peptide alone, fluorescence polarization artifact counterscreen; activation, % at 11.4 µM; 280 tested, 7% active; AID 504799;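 active means mean activation over triplicate runs exceeds the adjusted cutoff derived for the parent primary screen, cut at about 19% in these data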;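 further: no PKA protein present so any polarization rise reflects compound interference; 0% = tracer peptide mix alone and 100% = mix with added PKA catalytic subunit; higher means stronger polarization artifact and likely false positive in parent screen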
# PKA-R1A act conf: PKA-R1A complex activation, confirmation; shares compounds with PKA-R1A act; activation, % at 11.4 µM; Cy5-IP20 fluorescence polarization, PKA-R1A holoenzyme dissociation; 280 tested, 9% active;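 active means mean activation over replicate wells exceeds the adjusted hit threshold taken from the earlier primary screen, cut at about 20% in these data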;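 further: 0% = holoenzyme mix with DMSO only and 100% = cGMP-activated control wells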
# * hit, by the source's call; / = no result shown. The list is not random: actives were taken first. Their share in the collection is about 0.88%.
SMILES,APJ antag,APJ ag,CXCR6 inh,PKA-R1A act,PKA-R2B act,CCR6 antagonist,R1A FP artifact,PKA-R1A act conf
CCCCNC(=O)CCn1c(=O)c2ccccc2n(Cc2ccc(F)cc2)c1=O,-1.1,-2.3,8.0,22.4*,10.9,14.5,-0.5,-2.7
CCOC(=O)c1cc(C)sc1NC(=O)c1ccc(Cl)s1,6.1,-0.8,-2.8,19.9*,0.4,9.6,0.7,-1.6
CC[n+]1c(P(=O)([O-])c2ccccc2)[nH]c2ccccc21,21.0,3.0,-5.7,20.8*,-4.5,2.4,5.9,3.9
CC(C)N(CC(=O)Nc1ccc(Cl)cc1C(F)(F)F)C(=O)CCl,15.0,0.4,-3.8,19.5*,-2.8,18.7,4.8,2.3
O=c1[nH]c(=S)[nH]c2c1C(c1ccccc1)OC(C1CCCCC1)C2 (stereo not given),/,/,-8.0,/,/,/,/,/
O=C(Nc1ccc(N2CCN(c3ccc(O)cc3)CC2)cc1)Oc1ccccc1,-6.7,0.1,-8.2,19.8*,15.7,-5.5,14.5,16.5
Cc1ccc(N2C(=O)C3C4C=CC(CC4)C3C2=O)cc1[N+](=O)[O-] (stereo not given),-15.0,-2.4,3.2,8.9,-3.4,-1.6,/,/
Cc1nn2c(NCC(C)C)c3c(nc2c1-c1ccccc1)CCC3,-13.6,-1.5,24.6,20.2*,6.2,-0.6,2.2,0.3
CC(OC(=O)CCOc1ccccc1)C(=O)Nc1ccc(Cl)cn1 (stereo not given),-55.2,-5.5,-8.0,21.9*,-4.9,-2.1,-2.0,-2.2
CC(OC(=O)c1ccco1)C(=O)Nc1ccc(Cl)cn1 (stereo not given),8.9,-1.6,0.1,2.6,3.0,-7.7,/,/
O=C(O)c1ccc(-n2cccn2)c([N+](=O)[O-])c1,20.9,-1.7,-8.9,20.3*,-0.3,4.3,-0.4,2.0
NC(=O)C1CCN(C(=O)CC2(CC(=O)O)CCCC2)CC1,10.2,-0.7,-10.5,-3.5,-1.6,0.3,/,/
COc1ccc(CCNC(=O)c2cc(COc3c(F)cccc3F)on2)c(OC)c1,-8.3,-2.1,-5.5,-6.5,-4.7,0.1,/,/
Cc1coc2c(C)c3oc(=O)c(CCC(=O)NCc4ccccn4)c(C)c3cc12,6.6,-6.0,6.2,19.7*,-10.0,-5.8,2.0,1.3
NC(=O)CSc1nc2ccccc2n1Cc1ccccc1,-1.2,-4.2,-1.8,21.2*,-3.2,-5.6,2.2,-1.4
O=C(NC1CCCC1)c1cc(COc2ccc3ncccc3c2)on1,-4.4,-0.2,-13.3,-5.8,-9.2,5.9,/,/
COc1ccc(C(=O)N/N=C/c2ccc(OC)c(COc3ccccc3)c2)cc1,-44.9,1.5,0.0,10.4,1.3,3.2,/,/
COc1ccc(-c2[nH]n(-c3ccc([N+](=O)[O-])cc3)c(=O)c2C=NCC2CCCO2)cc1 (stereo not given),5.4,-4.7,12.9,19.8*,9.6,25.4,3.9,1.7
COc1ccccc1N=Nc1c(C)n[nH]c1C,17.1,-1.4,4.3,18.7*,-5.3,5.0,-1.3,0.9
CNC(=O)COC(=O)c1ccc(OCC(=O)Nc2ccccc2OC)c(OC)c1,3.6,-1.3,0.2,22.1*,1.3,3.4,-2.7,1.4
CC(C)[C@H](NC(=O)c1ccccc1)C(=O)OCC(=O)Nc1ccc(S(=O)(=O)N2CCOCC2)cc1,-12.4,-0.2,-2.4,-5.2,-10.7,7.0,/,/
C#CCOCCOCCOCCNc1nc(N2CCN(C(=O)[C@H]([C@@H](C)CC)n3cc([C@@H](N)CC(C)C)nn3)CC2)nc(N2CCN(C(=O)[C@H](CCCCN)n3cc([C@@H](N)CO)nn3)CC2)n1,1.6,-4.0,4.8,20.4*,0.2,0.5,4.6,0.6
CC1(C(=O)Nc2cnc3ccccc3c2)CCN1C(=O)C/C=C/c1ccccc1 (stereo not given),/,/,0.2,/,/,/,/,/
O=C(NCc1ccccc1)c1cccc(NC(=O)c2ccco2)c1,1.7,-0.6,-25.4,21.6*,5.3,7.0,9.6,6.6
COc1cc(OC)cc(C(=O)Nn2c(C)nc3ccccc3c2=O)c1,2.5,-0.9,-5.7,-1.3,-3.6,-0.5,/,/
SMILES,APJ antag,APJ ag,CXCR6 inh,PKA-R1A act,PKA-R2B act,CCR6 antagonist,R1A FP artifact,PKA-R1A act conf
Cc1cc(NCCO)nc(-n2nc(C)cc2C)n1,3.9,-5.7,0.5,21.6*,7.7,10.8,-2.8,-1.2
CSc1ncccc1C(=O)OCC(=O)NC1CC1,11.4,-5.6,-8.9,20.3*,7.9,8.4,3.7,2.9
COCCNC(=O)CN(Cc1cccs1)C(=O)CCC(=O)Nc1nccs1,7.8,-1.6,-9.4,-2.2,-10.0,3.4,/,/
CCCC(=O)Nc1nnc(SCC(=O)N2CCCCC2)s1,4.7,-1.6,2.0,19.3*,1.5,-0.3,-0.5,-0.8
CC(CCC(=O)O)C1CC[C@@]2(C)C3C(=O)CC4C(C)(C)C(O)CC[C@]4(C)C3C(=O)C[C@]12C (stereo not given in full),4.9,0.9,-9.3,19.6*,6.4,10.3,8.2,4.0
O=C(COc1ccccc1F)NCCc1ccc2c(c1)OCCO2,3.4,-6.3,4.9,-3.6,2.4,13.5,/,/
CC(=O)Nc1ccc2nc(CN3CCN(Cc4ccc(F)cc4)C(CCO)C3)ccc2c1 (stereo not given),-8.8,-0.3,-12.4,-6.0,-4.9,-0.2,/,/
COc1ccnc(CSC(N)=Nc2ccccc2C(F)(F)F)c1,-13.0,-0.2,-6.2,-7.3,-4.2,-8.2,/,/
CSCCNC(=O)C1(C)CCN1C(=O)c1ccc(C(C)(C)C)cc1 (stereo not given),/,/,5.9,/,/,/,/,/
CCN(Cc1ccccc1)C(=O)Cc1c[nH]c2ccccc12,-0.6,0.1,-1.0,0.0,-4.0,12.8,/,/
COc1ccccc1CNC(=O)C(C)NS(=O)(=O)c1ccccc1 (stereo not given),2.2,-3.8,-6.0,18.6*,5.2,13.8,0.9,-0.2
O=C(O)c1ccc2cccnc2n1,-3.7,-1.2,-6.3,19.7*,1.7,-1.1,4.9,1.7
C=CCn1c(C2CC2)n[nH]c1=S,4.5,-1.4,-1.0,-12.7,-11.2,5.2,/,/
COc1ccccc1-c1csc(NC(=O)c2cc(-c3cccs3)nc3ccccc23)n1,20.2,-2.6,6.2,23.0*,-8.3,12.0,-0.5,2.9
Cc1ccc(S(=O)(=O)N2CCC(=O)N([C@H](COCc3ccc(Cl)cc3)C(C)C)CC2)cc1,/,/,12.1,/,/,/,/,/
